Measured values published in ChEMBL document CHEMBL2390920, “8-Benzamidochromen-4-one-2-carboxylic acids: potent and selective agonists for the orphan G protein-coupled receptor GPR35” (J Med Chem, 2013).

Columns and labels:
[1] = target: T1, G-protein coupled receptor 35 (Homo sapiens, UniProt Q9HC97); experiment: Agonist activity at human GPR35 expressed in CHO cells assessed as induction of beta-arrestin recruitment after 90 mins by beta-galactosidase reporter gene assay; assay type: cell-based
T1 sequence (Q9HC97 whole entry, the tested form may be a part): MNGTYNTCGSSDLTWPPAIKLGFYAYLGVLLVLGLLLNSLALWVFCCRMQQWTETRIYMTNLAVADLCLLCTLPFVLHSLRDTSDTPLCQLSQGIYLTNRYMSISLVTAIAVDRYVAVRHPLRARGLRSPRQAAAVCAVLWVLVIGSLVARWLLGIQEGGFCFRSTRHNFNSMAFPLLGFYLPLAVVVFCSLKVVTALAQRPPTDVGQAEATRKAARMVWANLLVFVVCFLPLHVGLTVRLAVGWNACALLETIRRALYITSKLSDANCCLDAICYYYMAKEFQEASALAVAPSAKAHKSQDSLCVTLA
Outline: (§1)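 PathHunter enzyme-fragment complementation in CHO cells stably expressing β-arrestin-EA and tagged human GPR35, seeded at 20000 cells/well the day before. DMSO dilutions were further diluted 1:10 (final DMSO ≤1%). Cells were incubated 90 min, then detection reagent was added and luminescence read after 60 min.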

[2] = target: T2, G-protein coupled receptor 55 (Homo sapiens, UniProt Q9Y2T6); experiment: Agonist activity at human GPR55 expressed in CHO cells assessed as induction of beta-arrestin recruitment at 10 uM after 90 mins by beta-galactosidase reporter gene assay relative to lysophosphotidylinositol; assay type: functional, cell-based
T2 sequence (Q9Y2T6 whole entry): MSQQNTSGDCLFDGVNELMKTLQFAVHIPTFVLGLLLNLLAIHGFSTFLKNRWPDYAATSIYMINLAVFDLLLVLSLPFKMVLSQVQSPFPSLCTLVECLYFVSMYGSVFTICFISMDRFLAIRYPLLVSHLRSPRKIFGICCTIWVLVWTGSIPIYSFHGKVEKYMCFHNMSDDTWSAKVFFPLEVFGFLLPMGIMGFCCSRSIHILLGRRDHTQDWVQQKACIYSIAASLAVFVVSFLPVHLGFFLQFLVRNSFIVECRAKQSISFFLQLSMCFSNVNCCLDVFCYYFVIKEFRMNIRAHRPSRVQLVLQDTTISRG
Outline: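 Human GPR55 PathHunter CHO cells, 20000 cells/well seeded the day before, received test compound at 10 µM (final DMSO ≤1%) for 90 min. Detection reagent was then added and luminescence read after 60 min. Signal was normalized to that of 1 µM LPI.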

[3] = target: T1, G-protein coupled receptor 35; experiment: Agonist activity at human GPR35 expressed in CHO cells assessed as induction of beta-arrestin recruitment at 10 uM after 90 mins by beta-galactosidase reporter gene assay relative to zaprinast; assay type: cell-based; outline: as §1
[4] = target: T2, G-protein coupled receptor 55; experiment: Antagonist activity at human GPR55 expressed in CHO cells assessed as inhibition of lysophosphotidylinositol-induced beta-arrestin recruitment at 10 uM preincubated for 30 mins followed by lysophosphotidylinositol induction by beta-galactosidase reporter gene assay relative to control; assay type: functional, cell-based
Outline: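 Human GPR55 PathHunter CHO cells were preincubated 30 min with compound, then stimulated with LPI (final 1 µM). After 90 min, detection reagent was added and luminescence read 60 min later. Screening was at 10 µM; full concentration-inhibition curves were run for selected compounds to give IC50.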

[5] = target: G-protein coupled receptor 35 (Mus musculus) (UniProt Q9ES90); experiment: Agonist activity at mouse GPR35 expressed in CHO cells assessed as induction of beta-arrestin recruitment at 10 uM after 90 mins by beta-galactosidase reporter gene assay; assay type: cell-based
G-protein coupled receptor 35 (Mus musculus), sequence (Q9ES90 whole entry): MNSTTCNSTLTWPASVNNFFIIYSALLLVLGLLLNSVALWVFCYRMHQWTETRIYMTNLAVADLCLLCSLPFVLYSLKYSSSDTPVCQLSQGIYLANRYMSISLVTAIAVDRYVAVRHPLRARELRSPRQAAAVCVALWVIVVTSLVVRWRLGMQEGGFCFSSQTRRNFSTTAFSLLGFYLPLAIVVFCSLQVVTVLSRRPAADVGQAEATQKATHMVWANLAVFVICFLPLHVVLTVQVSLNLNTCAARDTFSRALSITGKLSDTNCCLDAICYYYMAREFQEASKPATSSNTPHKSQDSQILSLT
Outline: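 Mouse GPR35 introduced by transfection into a CHO β-arrestin-EA line; 20000 cells/well plated the day prior. After 90 min of compound exposure (final DMSO ≤1%), detection reagent was added and luminescence read after 60 min.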

[6] = target: G protein-coupled receptor GPR35 (Rattus norvegicus) (UniProt Q33BM1); experiment: Agonist activity at rat GPR35 expressed in CHO cells assessed as induction of beta-arrestin recruitment at 10 uM after 90 mins by beta-galactosidase reporter gene assay; assay type: cell-based
G protein-coupled receptor GPR35 (Rattus norvegicus), sequence (Q33BM1 as listed by the source): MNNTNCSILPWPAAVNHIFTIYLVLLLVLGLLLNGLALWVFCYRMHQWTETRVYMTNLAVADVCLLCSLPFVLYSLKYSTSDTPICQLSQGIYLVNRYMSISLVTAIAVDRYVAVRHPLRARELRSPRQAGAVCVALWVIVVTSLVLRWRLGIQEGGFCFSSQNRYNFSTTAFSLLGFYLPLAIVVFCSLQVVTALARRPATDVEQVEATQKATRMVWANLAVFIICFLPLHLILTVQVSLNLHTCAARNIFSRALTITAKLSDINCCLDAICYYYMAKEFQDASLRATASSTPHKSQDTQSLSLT
Outline: (§2)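 Rat GPR35 expressed by transfecting a parental CHO β-arrestin-EA line; cells seeded at 20000/well the day before. Compounds (final DMSO ≤1%) were incubated 90 min, followed by detection reagent and a luminescence read after 60 min.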

[7] = target: G protein-coupled receptor GPR35 (Rattus norvegicus) (UniProt Q33BM1); experiment: Agonist activity at rat GPR35 expressed in CHO cells assessed as induction of beta-arrestin recruitment at 10 uM after 90 mins by beta-galactosidase reporter gene assay relative to zaprinast; assay type: cell-based; outline: as §2
[8] = target: T1, G-protein coupled receptor 35; experiment: Agonist activity at human GPR35b expressed in CHO cells assessed as induction of beta-arrestin recruitment at 10 uM after 90 mins by beta-galactosidase reporter gene assay relative to zaprinast; assay type: cell-based
Outline: (§3)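 CHO β-arrestin-EA parental line transfected with human GPR35b, seeded at 20000 cells/well the day before. Compounds in DMSO were diluted 1:10 in medium or PBS (final DMSO ≤1%). After 90 min of incubation, detection reagent was added and luminescence measured 60 min later. Screening was at 10 µM.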

[9] = target: G protein-coupled receptor GPR35 (Rattus norvegicus, UniProt Q33BM1); experiment: Agonist activity at rat GPR35 expressed in CHO cells assessed as induction of beta-arrestin recruitment after 90 mins by beta-galactosidase reporter gene assay; assay type: cell-based; outline: as §2
G protein-coupled receptor GPR35, sequence (Q33BM1 whole entry): as the sequence (Q33BM1 as listed by the source) above

[10] = target: T1, G-protein coupled receptor 35; experiment: Agonist activity at human GPR35b expressed in CHO cells assessed as induction of beta-arrestin recruitment after 90 mins by beta-galactosidase reporter gene assay; assay type: cell-based; outline: as §3

SMILES	EC50 [1] [nM]	Activity [2] [%]	Emax [3] [%]	inhibition [4] [%]	Activity [5] [%]	Activity [6] [%]	Emax [7] [%]	Emax [8] [%]	EC50 [9] [nM]	EC50 [10] [nM]
Cc1ccc(C(=O)Nc2cccc3c(=O)cc(C(=O)O)oc23)cc1	1380	6	104	16	43	43				
CC(=O)Nc1cccc2c(=O)cc(C(=O)O)oc12	24100	1	91		3	31				
COc1ccc(C(=O)Nc2cc(Cl)cc3c(=O)cc(C(=O)O)oc23)cc1	16.8	-2	110	47	34		86	125	1830	28.6
O=C(Nc1cc(Cl)cc2c(=O)cc(C(=O)O)oc12)c1ccccc1	430	20	115	23	31		65		2840	
O=C(O)c1cc(=O)c2cc(F)cc(NC(=O)c3ccc(Cl)cc3Cl)c2o1	17	-8	113	18	24	46		110		20.5
Cc1cccc(C(=O)Nc2cc(Br)cc3c(=O)cc(C(=O)O)oc23)c1	842	-8	138	46	27		79	111	2080	699
O=C(Nc1cc(F)cc2c(=O)cc(C(=O)O)oc12)c1ccc(Cl)c(Cl)c1	117	3	131	54	37		80	136	2650	106
O=C(Nc1cccc2c(=O)cc(C(=O)O)oc12)c1ccc(C(F)(F)F)cc1	15500	1	81	5	23	38				
O=C(Nc1cccc2c(=O)cc(C(=O)O)oc12)c1cccc([N+](=O)[O-])c1	6970	12	112	20	26	32				
O=C(Cc1ccccc1)Nc1cccc2c(=O)cc(C(=O)O)oc12	8960	-11	107	26	19	47				
CCC(=O)Nc1cccc2c(=O)cc(C(=O)O)oc12	13400	15	119	16	12	30				
COC(=O)CC(=O)Nc1cccc2c(=O)cc(C(=O)O)oc12	20200	-4	87	31	15		89		6650	
O=C(Nc1cc(Br)cc2c(=O)cc(C(=O)O)oc12)c1ccc(Cl)cc1	25.1	12	115	40	27	47		130		40.5
O=C(Nc1cccc2c(=O)cc(C(=O)O)oc12)c1ccccc1	4910	3	107	24	13	39				
O=C(Nc1cc(Br)cc2c(=O)cc(C(=O)O)oc12)c1ccccc1	303	23	110	21	40		75		2750	
N#Cc1ccc(C(=O)Nc2cc(Br)cc3c(=O)cc(C(=O)O)oc23)cc1	399	0	108	38	41		99		2260	
Cc1cccc(C(=O)Nc2cc(Cl)cc3c(=O)cc(C(=O)O)oc23)c1	1220	4	102	40	31		92		2100	
COc1ccc(C(=O)Nc2cc(F)cc3c(=O)cc(C(=O)O)oc23)cc1	112	7	123	34	30		78	113	1760	143
Cc1cccc(C(=O)Nc2cccc3c(=O)cc(C(=O)O)oc23)c1	5440	10	70	25	18		71		2750	
CCOc1ccc(C(=O)Nc2cc(Br)cc3c(=O)cc(C(=O)O)oc23)cc1	634	-1	99	39	36		74		1360	

Results, then the compound that gave them:

EC50 [1] [nM]	Activity [2] [%]	Emax [3] [%]	inhibition [4] [%]	Activity [5] [%]	Activity [6] [%]	Emax [7] [%]	Emax [8] [%]	EC50 [9] [nM]	EC50 [10] [nM]	SMILES
59.9	9	107	46	34		86	118	2050	128	O=C(Nc1cc(Br)cc2c(=O)cc(C(=O)O)oc12)c1ccc2c(c1)OCO2
12600	4	84	17	18	40					Nc1cc(Br)cc2c(=O)cc(C(=O)O)oc12
4200	17	118	16	38		79		1200		O=C(O)c1cc(=O)c2cccc(NC(=O)C3CCCCC3)c2o1
15.4	16	110	47	29		62	109	3250	27.2	O=C(Nc1cc(Br)cc2c(=O)cc(C(=O)O)oc12)c1ccc(Cl)c(Cl)c1
46300	-6	101	32	4	38					O=C(O)c1cc(=O)c2cccc([N+](=O)[O-])c2o1
804	8	122	9	28	49		113		678	O=C(Nc1cccc2c(=O)cc(C(=O)O)oc12)c1ccc(Br)cc1
1710	8	130	14	18		115		3140		O=C(Nc1cc(Cl)cc2c(=O)cc(C(=O)O)oc12)c1ccc([N+](=O)[O-])cc1
112	-1	80	26	7	1					CCOC(=O)c1cc(=O)c2cc(F)cc(NC(=O)c3ccc(OC)cc3)c2o1
382	5	106	40			82	104	3130	873	O=C(O)c1cc(=O)c2cc(F)cc(NC(=O)c3cccc(Cl)c3Cl)c2o1
